Test results taken from ChEMBL document CHEMBL1126602, “L-beta-(2S,4S)- and L-alpha-(2S,4R)-dioxolanyl nucleosides as potential anti-HIV agents: asymmetric synthesis and structure-activity relationships” (J Med Chem, 1993).

What was measured:
[1] = test system: Human immunodeficiency virus 1; experiment: Effective concentration against HIV-1 strain LAV in human peripheral blood mononuclear (PBM) cells.; assay type: functional, organism-based
Outline: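 Mitogen-stimulated human PBM cells infected with HIV-1 LAV at MOI 0.1 (set by limiting dilution in PBM cells). Compounds were added about 45 min after infection, diluted in medium from 40 mM DMSO stocks (final DMSO below 0.25%). Read-out was supernatant reverse transcriptase (RT) level. EC50 was taken from a median effect plot of dose-effect data.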

Vero = experiment: Cytotoxic effect against vero cells.; assay type: cell-based; settings: Chlorocebus sabaeus
Outline: (§1)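 Uninfected cells were cultured with or without drug: PHA-stimulated human PBM cells for 6 days, Vero cells for 3 days, CEM cells for 6 days. Cells were then counted with trypan blue. Compounds came from 40 mM DMSO stocks diluted in medium (final DMSO below 0.25%). IC50 was derived from a median effect plot.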

[2] = Cytotoxicity against uninfected PHA-stimulated peripheral blood mononuclear (PBM) cells; assay type: cell-based; settings: Homo sapiens; outline: as §1
CCRF-CEM [3] = experiment: Effective concentration for inhibition of virus production in human CEM cells; assay type: functional, cell-based
CCRF-CEM [4] = experiment: Cytotoxicity against uninfected PHA-stimulated CEM cells; assay type: cell-based; settings: Homo sapiens; outline: as §1

EC50 [1] | EC50 (CCRF-CEM [3]) | Compound | IC50 (Vero) | IC50 [2] | IC50 (CCRF-CEM [4])
42.1 µM | – | Nc1nc(N)c2ncn([C@H]3CO[C@H](CO)O3)c2n1 | – | – | –
34.7 µM | – | Nc1nc(Cl)nc2c1ncn2[C@@H]1CO[C@H](CO)O1 | – | – | –
102 µM | – | Nc1nc(O)c2ncn([C@H]3CO[C@H](CO)O3)c2n1 | > 100 µM | > 100 µM | –
0.016 µM | 0.009 µM | Nc1ccn([C@H]2CO[C@@H](CO)O2)c(=O)n1 | – | 62 µM | 12.8 µM
1.3 µM | – | Nc1ccn([C@H]2CO[C@H](CO)O2)c(=O)n1 | 16.8 µM | > 10 µM | –
1.27 µM | – | Nc1nc(Cl)nc2c1ncn2[C@H]1CO[C@H](CO)O1 | – | – | –
0.014 µM | – | Nc1nc(N)c2ncn([C@@H]3CO[C@H](CO)O3)c2n1 | – | – | –
17.5 µM | – | Nc1nc(O)c2ncn([C@@H]3CO[C@H](CO)O3)c2n1 | > 100 µM | > 100 µM | –
0.002 µM | – | Nc1ccn([C@@H]2CO[C@H](CO)O2)c(=O)n1 [TROXACITABINE] | 0.1 µM | > 10 µM | –
– | – | Cc1cn([C@H]2C[C@H](N=[N+]=[N-])[C@@H](CO)O2)c(=O)[nH]c1=O [ZIDOVUDINE] | – | > 100 µM | –
